Experimental data as given in paper PMC11339821 (ACS Omega, 2024).
Several values for one entry are separate records, joined by “and”; a condition that tells them apart may be missing. Equal values may be shown once.

Assays:
Assay type in all cases: in vivo, Swiss albino mice
NO levels = assay: NO; details: hippocampus tissue homogenate
In short: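 Hippocampus came from mice dosed intranasally for 6 days and challenged with scopolamine (n = 5). Tissue was homogenised in KCl buffer pH 8.0 with protease and phosphatase inhibitors, then spun at 10,000 g for 25 min at 4 °C. The 10% homogenate was mixed with ammonium chloride and Griess reagent, held 37 °C for 90 min, read at 540 nm. Sodium nitrite standards […]; nitrite in μM/mL; one-way ANOVA with Newman–Keuls.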

[1] = test system: spatial memory of scopolamine-treated AD mice; assay: Morris water-maze test in scopolamine-treated mice; details: for spatial memory (probe test, fifth day): after platform removal, vs scopolamine group; for number of entries in the arm: intranasal 0.5 mg/kg bw; for time to find the hidden acrylic platform: intranasal 0.5 mg/kg bw (EGCG-AA-TRANS 0.25 mg/kg bw each)
In short: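 Mice (30 ± 5 g; n = 5/group) were dosed intranasally for 6 days with free or transferosome-loaded test compound at 0.5 mg/kg bw, or 0.25 mg/kg bw of each in the combination. On day 7, scopolamine 0.5 mg/kg bw was given 30 min before trials. Pool 160 cm wide, water 26 cm deep, 22 ± 1 °C; run over 5 days. Quadrant time, arm entries and platform latency recorded; one-way ANOVA with Newman–Keuls.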

[2] = Organ distribution and brain pharmacokinetic study; details: brain
[3] = Swiss albino, mouse, inhaled or intranasal, 0.5 mg/kg

Row | Cmax ([2]; mice) [ng/mL] | MRT0–24 ([2]; mice) | Tmax ([2]; mice) [h] | AUC(0-t) [2, 3] [ng·h/mL] | Cmax [2, 3] [ng/mL] | MRT last [2, 3] [h] | Tmax [2, 3] [h] | Molecule | NO levels (NO levels) | spatial memory (probe test, fifth day) [1] | number of entries in the arm [1] | time to find the hidden acrylic platform [1] [s]
1 | – | – | – | – | – | – | – | CN1[C@@H]2C[C@@H](OC(=O)[C@H](CO)c3ccccc3)C[C@H]1[C@@H]1O[C@@H]12 [scopolamine, Scopolamine] | significantly higher | significantly reduced their spatial memory | about 12 times | 84
2 | 0.78607 ± 0.000784 | 1.4 ± 0.985 h and 1.412 ± 0.985 h | 1.101 ± 2.871 | – | – | – | – | Epigallocatechin-3-gallate [EGCG] | significant decrease in NO levels | improved spatial memory | 14 times | 42
3 | – | – | – | 1061 ± 0.654 | 855.03 ± 0.654 | 1.98 ± 0.121 | 2.12 ± 0.871 | O=C1O[C@H]([C@@H](O)CO)C(O)=C1O [AA, ascorbic acid] | significant decrease in NO levels | improved spatial memory | 15 times | 38
